Screening results as filed in PubChem BioAssay.
KCNK9 block – human KCNK9 channel inhibition; HEK293 KCNK9, FluxOR thallium flux fluorescence; hits give low values; 310,000 tested, 1.2% active; Q9NPC2; AID 488922; B-score at 10 µM;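 active means ratio B-score over 3 SD below the library mean, with starting fluorescence within 5 SD of its mean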;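 further: negative B-score means less thallium flux so channel inhibition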
KCNQ1 inh – inhibitors of human KCNQ1 potassium channel | P51787 | CHO-K1 KCNQ1, FluxOR thallium flux fluorescence; hits give high values | B-score at 10 µM | 310,000 tested, 1.3% active;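 active means compounds whose thallium flux B-score, printed positive for inhibition, exceeds three library SD while starting fluorescence stays within three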;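 further: channel opened by potassium depolarization with thallium stimulus after 20 min compound exposure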
KCNK3 inh – human KCNK3 channel inhibition, primary screen | 340,000 tested, 0.84% active | B-score at 10 µM | CHO-KCNK3 thallium flux, FluxOR fluorescence; hits give low values | O14649;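 active means B-score under library mean minus 4 SD, starting fluorescence ratio at most library mean plus 5 SD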;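 further: more negative B-score means stronger inhibition of thallium flux through KCNK3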
hERG protect – shields human hERG channel from block by proarrhythmic agents. Q12809. CHO-hERG, FluxOR thallium flux, dofetilide IC70 present. activation (rescue from dofetilide block), less the hit threshold, % at 10 µM. 310,000 tested, 0.51% active. AID 1511;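 active means activation above the mean of controls blocked by dofetilide plus 5 SD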;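 further: thallium influx through hERG after potassium depolarization seen as dye fluorescence rise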
KCNQ1 act – human KCNQ1 channel potentiation or activation. AID 2648. 310,000 tested, 0.35% active. P51787. CHO-K1 KCNQ1, thallium flux FluxOR fluorescence; hits give high values. B-score at 10 µM;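 active means fluorescence ratio B-score, a plate-corrected score, at least three library SD, with initial intensity B-score within 5 SD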
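Assay system: stable KCNQ1 CHO-K1 line; medium: assay buffer, equal DMSO in all wells; timing: 90 min dye loading and 20 min compound exposure, both at room temperature; technique: kinetic FluxOR thallium fluorescence, 10-s 1-Hz baseline, 110-s post-stimulus read; read-out basis: B score of baseline-normalized fluorescence ratio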
KCC2 mod – modulators of human KCC2 chloride dependent transport | 190,000 tested, 2.2% active | B-score of Tl+ flux slope (higher = more flux/activation; lower = inhibition) at 10 µM | AID 1456 | Q9H2X9 | KCC2 cells, thallium flux FluoZin-2 fluorescence;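 active means thallium flux slope and its plate-corrected score both differing from the plate sample mean at a set confidence after two filtering rounds, in either direction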;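 further: slope of fluorescence scaled to starting intensity during 10 to 20 s after thallium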
Target sequence (Q9H2X9 whole entry, looked up): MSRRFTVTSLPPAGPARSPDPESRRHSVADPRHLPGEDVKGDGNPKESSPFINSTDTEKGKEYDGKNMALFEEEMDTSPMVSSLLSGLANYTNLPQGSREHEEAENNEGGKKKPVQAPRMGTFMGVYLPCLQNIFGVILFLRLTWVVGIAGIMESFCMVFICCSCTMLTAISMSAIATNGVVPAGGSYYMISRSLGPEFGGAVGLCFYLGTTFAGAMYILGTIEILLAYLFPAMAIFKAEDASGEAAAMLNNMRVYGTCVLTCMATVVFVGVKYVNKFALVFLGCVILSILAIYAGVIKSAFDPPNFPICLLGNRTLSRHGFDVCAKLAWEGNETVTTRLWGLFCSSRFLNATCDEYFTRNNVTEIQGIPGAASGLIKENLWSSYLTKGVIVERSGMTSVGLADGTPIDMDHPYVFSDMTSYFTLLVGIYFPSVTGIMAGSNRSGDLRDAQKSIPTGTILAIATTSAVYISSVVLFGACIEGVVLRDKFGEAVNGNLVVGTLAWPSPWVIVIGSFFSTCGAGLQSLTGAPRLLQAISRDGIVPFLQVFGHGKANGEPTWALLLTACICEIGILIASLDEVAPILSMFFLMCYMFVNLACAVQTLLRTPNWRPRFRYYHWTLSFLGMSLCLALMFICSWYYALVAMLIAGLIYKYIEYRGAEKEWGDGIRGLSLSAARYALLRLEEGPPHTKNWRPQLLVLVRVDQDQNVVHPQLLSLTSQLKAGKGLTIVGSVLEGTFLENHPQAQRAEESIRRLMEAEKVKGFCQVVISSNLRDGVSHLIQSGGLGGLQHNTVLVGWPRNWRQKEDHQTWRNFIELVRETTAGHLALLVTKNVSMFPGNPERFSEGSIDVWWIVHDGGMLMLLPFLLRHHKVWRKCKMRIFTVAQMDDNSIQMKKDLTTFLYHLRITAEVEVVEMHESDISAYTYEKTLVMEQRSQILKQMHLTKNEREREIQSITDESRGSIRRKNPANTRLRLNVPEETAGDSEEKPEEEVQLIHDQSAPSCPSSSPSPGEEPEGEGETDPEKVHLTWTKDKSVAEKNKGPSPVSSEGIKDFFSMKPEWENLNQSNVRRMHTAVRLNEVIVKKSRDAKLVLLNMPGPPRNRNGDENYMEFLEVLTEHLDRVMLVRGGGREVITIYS
KCC2 sec1 – KCC2 (human) modulation, secondary assay; shares compounds with KCC2 mod; HEK293-KCC2, thallium flux, FluoZin2 fluorescence; hits give high values; normalised thallium flux (F/F0 slope) at 10 µM; 3,700 tested, 15% active; AID 1713;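 active means thallium flux slope above the same plate's solvent-only control mean plus 3 SD; inconclusive means the two replicate wells disagree; inactive means no significant difference from solvent-only control wells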
KCC2 bumet counter – thallium flux persisting under bumetanide in KCC2 cells, counter-screen secondary assay. shares compounds with KCC2 mod. HEK293-KCC2 + bumetanide/ouabain, thallium flux FluoZin2; hits give high values. normalized thallium flux at 10 µM. 3,700 tested, 49% active;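 active means thallium entry rate above the same plate's blocked-transporter control wells by more than 3 SD; inconclusive means the two repeat wells disagree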;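 further: raw slope of fluorescence over initial fluorescence between 10 and 20 s after thallium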
KCC2 secondary2 – KCC2 (human) modulation, second secondary assay; shares compounds with KCC2 mod; HEK293-KCC2, thallium flux FluoZin2 fluorescence; actives lie on both sides; F/F0 rise rate, 10–20 s post-thallium; normalized thallium flux at 10 µM; 3,700 tested, 23% active;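 active means thallium flux slope more than 3 SD above or below the plate's solvent-only control mean, mostly below; inconclusive means the two repeat wells disagreed; inactive means no significant shift from solvent-only controls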
HEK293 Tl flux – acts in parental HEK cells, KCC2 counter-screen; shares compounds with KCC2 mod; HEK293 parental cells, thallium flux FluoZin2, ouabain; baseline-ratio fluorescence slope, 10–20 s after thallium; thallium flux rate (normalised fluorescence) at 10 µM; 3,700 tested, 46% active; AID 1716;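 active means thallium flux rate significantly above the same plate's solvent-only control wells, beyond their mean plus 3 SD; inconclusive means the two replicate wells gave conflicting results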
KCC2 ouabain – confirmation of human KCC2 modulators with ouabain. shares compounds with KCC2 mod. HEK293-KCC2, thallium flux FluoZin2 fluorescence; bidirectional: low = inhibitor, high = activator. raw Tl+ flux slope (below DMSO = inhibition, above = activation) at 10 µM. 3,700 tested, 48% active. AID 1717;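 active means thallium flux slope beyond 3 SD from same-plate DMSO control mean in most replicates, usually higher, sometimes lower; inconclusive means repeat tests gave conflicting results; inactive means no significant difference from controls in most replicates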;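 further: slope of initial-normalized fluorescence between seconds 10 and 20 after thallium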
HEK293 Tl flux2 – acts in parental HEK cells, second KCC2 counter-screen; HEK293 parental, thallium flux FluoZin-2 fluorescence slope; 3,700 tested, 33% active; shares compounds with KCC2 mod; thallium flux slope at 10 µM;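 active means thallium flux slope above the same plate's solvent-control mean plus 3 SD in both duplicate wells; inconclusive means duplicate wells that disagreed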;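 further: run without ouabain in cells lacking the KCC2 cotransporter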
Hits are given with their value; 0 = inactive; ? = inconclusive; - = no result shown. Rows were chosen to be rich in hits. Some 4.1% of all compounds tested hit in one or more screens of this group.

SMILES	KCNK9 block	KCNQ1 inh	KCNK3 inh	hERG protect	KCNQ1 act	KCC2 mod	KCC2 sec1	KCC2 bumet counter	KCC2 secondary2	HEK293 Tl flux	KCC2 ouabain	HEK293 Tl flux2
CC(=O)c1ccc(NC(=S)NC(=O)c2c(Cl)c(C)nn2C)cc1	0	0	0	0	11	15	0.015	0.066	0	0.031	0.037	0.015
CCOC(=O)N1CCN(C(=O)CCN2C(=O)/C(=C\c3ccccc3OC)SC2=S)CC1	0	0	0	0	0	-	-	-	-	-	-	-
CC(=O)c1ccc(S(=O)(=O)NCCCC(=O)N(C)Cc2ccc3c(c2)OCO3)cc1	-	-	0	-	-	-	-	-	-	-	-	-
O=C(CCc1nnc(-c2ccc(-c3ccccc3)cc2)o1)NCCc1ccccn1	0	0	0	0	0	-3.2	0	0	0	0	?	?
C=CCn1c(C)cc(C(=O)CSc2nnc(Cc3ccccc3)o2)c1C	0	0	0	0	0	-	0	0	0.03	0	0.017	0
Cc1ccc(C(C)C)c(OCc2n[nH]c(=S)o2)c1	0	0	0	0	8	28	0	0.043	?	0.034	0.035	0.034
O=c1cc(S(=O)(=O)Cc2ccccc2)[nH]c(=O)[nH]1	-	-	0	-	-	-	-	-	-	-	-	-
COCCCNC(=O)[C@H](CSCc1ccccc1)N1Cc2ccccc2C1=O	0	0	0	0	0	0	-	-	-	-	-	-
CCCCCCC(=O)N/N=C/c1ccc(Br)cc1	0	0	0	0	0	0	-	-	-	-	-	-
O=C(O)CNc1nc(-c2ccccc2)nc2c1oc1ccccc12	0	0	0	0	0	-	0	0	0	0	0	0
Cc1ccc(CCN2CC(C(=O)NC(C)C)CC2=O)cc1 (centres undefined)	0	0	0	0	0	-	-	-	-	-	-	-
Cc1cc(C)nc(N/C(=N\S(=O)(=O)Cc2ccccc2)Nc2cccc(Cl)c2C)n1	0	0	0	0	0	-	-	-	-	-	-	-
COC(=O)N/N=C/c1c(C)cc(C)cc1C	0	0	0	0	0	-5.3	0	0	0	0	0	0
Cc1cnc(NC(=O)C2(c3ccccc3)CC2)s1	0	0	0	0	0	0	-	-	-	-	-	-
Cc1cccc(N2CCN(C(=O)Cn3ccc4ccccc4c3=O)CC2)c1C	0	0	0	0	0	-4.48	0	0	0.0226	0	0.0158	0
CC(C)CNS(=O)(=O)c1cc(C(=O)OCC(=O)c2ccc3c(c2)OCCO3)c(Cl)cc1Cl	0	0	0	0	0	0	-	-	-	-	-	-
Cc1ccc(-c2ccnc(=S)[nH]2)cc1	0	0	0	0	0	-	0.023	0.032	0.041	0.033	0.034	0.035
Cc1cccc(C)c1NC(=O)CSc1nnc(Cn2nnc(-c3ccccc3)n2)n1-c1ccccc1	0	0	0	0	0	-5.31	0	0	0	0	0	0
CS(=O)(=O)c1ccc(Cl)c(NC(=O)COC(=O)COc2ccc3c(c2)CCC3)c1	0	0	0	0	0	-	-	-	-	-	-	-
OCCN(CCO)c1ccc2ccccc2c1	0	0	0	0	0	0	-	-	-	-	-	-
Cc1ccc2oc(C(=O)N(Cc3ccccc3)C3CCS(=O)(=O)C3)c(C)c2c1 (centres undefined)	0	0	0	0	0	-	-	-	-	-	-	-
CN1C2CCC1/C(=C\c1ccc(F)cc1)C(=O)/C2=C/c1ccc(F)cc1	0	0	0	0	0	0	-	-	-	-	-	-
COC(=O)c1sccc1NC(=O)c1cc(-c2ccc(C)cc2)nc2ccccc12	0	0	0	0	0	0	-	-	-	-	-	-
